Measurements: PubChem BioAssay AID652011 (Sanford-Burnham Center for Chemical Genomics, 2013)
Values joined by “and” are separate entries in the source; they are usually repeats but may differ in a detail not shown here. Equal values may be shown once. Active and inactive are the calls of the source.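 How the source made its calls: active means IC50 of 10 µM or lower on HIF-2a in both cell lines, but not on HIF-1a; inactive means the rest, including compounds also potent on HIF-1a.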

Experiments:
Assay in all cases: HIF-1a and HIF-2a reporter inhibitors, SAR follow-up, cell-based, luminescence, MIAPaCa-2, 786-0, panel (AID 652011)
[1] = biological target: Endothelial PAS domain-containing protein 1 (Homo sapiens) (UniProt Q99814); conditions: MIAPaCa-2/PANC HIF reporter, luciferase luminescence, desferoxamine, overnight; HIF2a PANC cells; mean of runs
Endothelial PAS domain-containing protein 1 (Homo sapiens), sequence (Q99814 whole entry, looked up, the tested form may be a part): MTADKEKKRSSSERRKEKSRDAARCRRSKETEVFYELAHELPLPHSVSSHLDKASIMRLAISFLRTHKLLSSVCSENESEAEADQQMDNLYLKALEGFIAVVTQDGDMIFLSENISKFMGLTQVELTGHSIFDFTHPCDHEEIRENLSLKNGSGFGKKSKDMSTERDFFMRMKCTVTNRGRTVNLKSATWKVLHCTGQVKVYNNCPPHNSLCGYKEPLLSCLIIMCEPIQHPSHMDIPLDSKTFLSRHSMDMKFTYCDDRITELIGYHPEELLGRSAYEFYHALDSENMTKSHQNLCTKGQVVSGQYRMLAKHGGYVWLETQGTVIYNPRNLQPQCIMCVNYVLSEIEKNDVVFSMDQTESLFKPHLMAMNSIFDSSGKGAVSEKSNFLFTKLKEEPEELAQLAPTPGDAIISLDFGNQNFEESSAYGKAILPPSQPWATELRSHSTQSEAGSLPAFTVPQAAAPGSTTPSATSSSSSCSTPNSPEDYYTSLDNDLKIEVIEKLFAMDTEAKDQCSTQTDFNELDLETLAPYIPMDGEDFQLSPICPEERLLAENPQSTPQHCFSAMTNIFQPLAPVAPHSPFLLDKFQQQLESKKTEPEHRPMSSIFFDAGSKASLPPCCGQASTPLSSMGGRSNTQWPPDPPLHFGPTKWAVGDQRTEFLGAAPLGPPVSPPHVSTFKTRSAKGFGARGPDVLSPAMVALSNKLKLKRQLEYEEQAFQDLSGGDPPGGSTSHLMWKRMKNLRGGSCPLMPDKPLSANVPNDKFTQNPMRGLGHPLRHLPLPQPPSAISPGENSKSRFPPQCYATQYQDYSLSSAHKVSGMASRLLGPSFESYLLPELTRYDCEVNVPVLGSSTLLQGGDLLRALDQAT
Summary of the method: (§1)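 Also added: desferoxamine added before compound. Dosing: compounds from 10 mM and 0.3125 mM stocks, 1% DMSO final. Timing: overnight seeding and compound exposure, 37 °C, 5% CO2, 10-min detection. Detection: luciferase luminescence with One-Glo reagent.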

HIF1a = conditions: MIAPaCa-2/PANC HIF reporter, luciferase luminescence, desferoxamine, overnight
Summary of the method: as §1

HIF2a PANC = conditions: MIAPaCa-2/PANC HIF reporter, luciferase luminescence, desferoxamine, overnight
Summary of the method: as §1

[2] = run 1, individual run IC50, panel line
[3] = run 2, individual run IC50, panel line

Row | SMILES | IC50 [1] | IC50 (HIF1a; [2]) | IC50 (HIF1a; [3]) | IC50 (HIF2a PANC; [2]) | IC50 (HIF2a PANC; [3])
1 | CC(C)(C)c1ccc(-c2noc(CCC(=O)N3CCCCC3)n2)cc1 | inactive | > 99 µM | > 99 µM | > 99 µM | 38.2 µM
2 | CC(C)(C)c1ccc(-c2noc(CCC(N)=O)n2)cc1 | < 0.19 µM | > 99 µM | > 99 µM | < 0.19 µM | < 0.19 µM
3 | CCc1ccc(-c2noc(CCC(=O)NC)n2)cc1 | > 99 µM (inactive) | > 99 µM | > 99 µM | > 99 µM | > 99 µM
4 | CCC(C)NC(=O)CCc1nc(-c2ccc(C(C)(C)C)cc2)no1 (configuration not stated) | > 99 µM (inactive) | > 99 µM | > 99 µM | > 99 µM | > 99 µM
5 | CNC(=O)CCc1nc(-c2ccc(C(C)(C)C)cc2)no1 | inactive | > 99 µM | > 99 µM | < 0.19 µM | > 99 µM
6 | CCNC(=O)CCc1nc(-c2ccccc2C)no1 | > 99 µM (inactive) | > 99 µM | > 99 µM | > 99 µM | > 99 µM
7 | CNC(=O)CCc1nc(-c2ccc(Cl)cc2)no1 | > 99 µM (inactive) | > 99 µM | > 99 µM | > 99 µM | > 99 µM
8 | CCNC(=O)CCc1nc(-c2ccccc2Cl)no1 | > 99 µM (inactive) | > 99 µM | > 99 µM | > 99 µM | > 99 µM
9 | CCCCc1ccc(-c2noc(CCC(=O)NC)n2)cc1 | > 99 µM (inactive) | > 99 µM | > 99 µM | > 99 µM | > 99 µM
10 | CCNC(=O)CCc1nc(-c2ccc(C(C)C)cc2)no1 | > 99 µM (inactive) | > 99 µM | > 99 µM | > 99 µM | > 99 µM
11 | CCNC(=O)CCc1nc(-c2ccc(OCC)cc2)no1 | > 99 µM (inactive) | > 99 µM | > 99 µM | > 99 µM | > 99 µM
12 | CCc1ccc(-c2noc(CCC(=O)NC3CC3)n2)cc1 | > 99 µM (inactive) | > 99 µM | > 99 µM | > 99 µM | > 99 µM
13 | CNC(=O)CCc1nc(-c2ccc(C(C)C)cc2)no1 | < 0.19 µM | > 99 µM | > 99 µM | < 0.19 µM | < 0.19 µM
14 | CC(C)c1ccc(-c2noc(CCC(=O)NC3CC3)n2)cc1 | > 99 µM (inactive) | > 99 µM | > 99 µM | > 99 µM | > 99 µM
15 | C=CCNC(=O)CCc1nc(-c2ccc(C(C)(C)C)cc2)no1 | < 0.19 µM | > 99 µM | > 99 µM | < 10 µM | < 0.19 µM
16 | CCCCc1ccc(-c2noc(CCC(=O)NC3CC3)n2)cc1 | inactive | > 99 µM | > 99 µM | > 99 µM | < 0.19 µM
17 | CCc1ccc(-c2noc(CCC(=O)NC(C)(C)C)n2)cc1 | > 99 µM (inactive) | > 99 µM | > 99 µM | > 99 µM | > 99 µM
18 | CCNC(=O)CCc1nc(-c2ccccc2)no1 | > 99 µM (inactive) | > 99 µM | > 99 µM | > 99 µM | > 99 µM
19 | CCNC(=O)CCc1nc(-c2c(Cl)cccc2Cl)no1 | > 99 µM (inactive) | > 99 µM | > 99 µM | > 99 µM | > 99 µM
20 | CCC(C)NC(=O)CCc1nc(-c2ccc(C(C)C)cc2)no1 (configuration not stated) | > 99 µM (inactive) | > 99 µM | > 99 µM | > 99 µM | > 99 µM
21 | CC(C)(C)NC(=O)CCc1nc(-c2ccc(C(C)(C)C)cc2)no1 | 0.573 µM | > 99 µM | > 99 µM | < 0.19 µM | 0.573 µM
22 | CCc1ccc(-c2noc(CCC(=O)NC(C)CC)n2)cc1 (configuration not stated) | > 99 µM (inactive) | > 99 µM | > 99 µM | > 99 µM | > 99 µM
23 | CCOc1ccc(-c2noc(CCC(=O)NC)n2)cc1 | 1.2 µM | > 99 µM | > 99 µM | 1.72 µM | 0.673 µM
24 | CC(C)NC(=O)CCc1nc(-c2ccc(C(C)(C)C)cc2)no1 | < 0.19 µM | > 99 µM | > 99 µM | < 10 µM | < 0.19 µM
25 | CCCCc1ccc(-c2noc(CCC(=O)NC(C)CC)n2)cc1 (configuration not stated) | < 0.19 µM | > 99 µM | > 99 µM | < 0.19 µM | < 0.19 µM
26 | CCNC(=O)CCc1nc(-c2cccc(C)c2)no1 | > 99 µM (inactive) | > 99 µM | > 99 µM | > 99 µM | > 99 µM

Row | SMILES | IC50 [1] | IC50 (HIF1a; [2]) | IC50 (HIF1a; [3]) | IC50 (HIF2a PANC; [2]) | IC50 (HIF2a PANC; [3])
27 | CC(C)(C)c1ccc(-c2noc(CCC(=O)N3CCOCC3)n2)cc1 | > 99 µM (inactive) | > 99 µM | > 99 µM | > 99 µM | > 99 µM
28 | CC(C)(C)c1ccc(-c2noc(CCC(=O)NC3CC3)n2)cc1 | < 0.19 µM | > 99 µM | > 99 µM | < 10 µM | < 0.19 µM
29 | CN(C)C(=O)CCc1nc(-c2ccc(C(C)(C)C)cc2)no1 | > 99 µM (inactive) | > 99 µM | > 99 µM | > 99 µM | > 99 µM
30 | CCCCc1ccc(-c2noc(CCC(=O)NC(C)(C)C)n2)cc1 | < 0.19 µM | > 99 µM | > 99 µM | < 0.19 µM | < 0.19 µM
31 | CC(C)(C)NC(=O)CCc1nc(-c2ccccc2)no1 | > 99 µM (inactive) | > 99 µM | > 99 µM | > 99 µM | > 99 µM
32 | CNC(=O)CCc1nc(-c2ccc(C)cc2)no1 | inactive | > 99 µM | > 99 µM | 48 µM | > 99 µM
33 | CCNC(=O)CCc1nc(-c2ccc(CC)cc2)no1 | > 99 µM (inactive) | > 99 µM | > 99 µM | > 99 µM | > 99 µM
34 | O=C(O)CCc1nc(-c2ccccc2)no1 | > 99 µM (inactive) | > 99 µM | > 99 µM | > 99 µM | > 99 µM
35 | CCC(C)NC(=O)CCc1nc(-c2ccccc2)no1 (configuration not stated) | > 99 µM (inactive) | > 99 µM | > 99 µM | > 99 µM | > 99 µM
36 | CC(C)c1ccc(-c2noc(CCC(=O)NC(C)(C)C)n2)cc1 | > 99 µM (inactive) | > 99 µM | > 99 µM | > 99 µM | > 99 µM
37 | CC(C)(C)c1ccc(-c2noc(CCC(=O)NCC3CCCO3)n2)cc1 (configuration not stated) | < 0.19 µM | > 99 µM | > 99 µM | < 0.19 µM | < 0.19 µM
38 | CCNC(=O)CCc1nc(-c2cccc(OC)c2)no1 | > 99 µM (inactive) | > 99 µM | > 99 µM | > 99 µM | > 99 µM
39 | CCNC(=O)CCc1nc(-c2cccc(F)c2)no1 | > 99 µM (inactive) | > 99 µM | > 99 µM | > 99 µM | > 99 µM
40 | CNC(=O)CCc1nc(-c2ccccc2)no1 | > 99 µM (inactive) | > 99 µM | > 99 µM | > 99 µM | > 99 µM
41 | CC(C)(C)c1ccc(-c2noc(CCC(=O)NC3CCC3)n2)cc1 | < 0.19 µM | > 99 µM | > 99 µM | < 10 µM | < 0.19 µM
42 | CCN(CC)C(=O)CCc1nc(-c2ccc(C(C)(C)C)cc2)no1 | > 99 µM (inactive) | > 99 µM | > 99 µM | > 99 µM | > 99 µM
43 | CNC(=O)CCc1nc(-c2ccc(F)cc2)no1 | > 99 µM (inactive) | > 99 µM | > 99 µM | > 99 µM | > 99 µM
44 | CCCCc1ccc(-c2noc(CCC(=O)NCC)n2)cc1 | < 0.19 µM | > 99 µM | > 99 µM | < 0.19 µM | < 0.19 µM
45 | CC(C)(C)c1ccc(-c2noc(CCC(=O)Nc3ccccc3)n2)cc1 | < 0.19 µM | > 99 µM | > 99 µM | < 0.19 µM | < 0.19 µM
46 | CC(C)CNC(=O)CCc1nc(-c2ccc(C(C)(C)C)cc2)no1 | < 0.19 µM | > 99 µM | > 99 µM | < 0.19 µM | < 0.19 µM
47 | CCCNC(=O)CCc1nc(-c2ccc(C(C)(C)C)cc2)no1 | inactive | > 99 µM | > 99 µM | > 99 µM | < 0.19 µM
48 | O=C(CCc1nc(-c2ccccc2)no1)NC1CC1 | > 99 µM (inactive) | > 99 µM | > 99 µM | > 99 µM | > 99 µM
49 | CC(C)(C)c1ccc(-c2noc(CCC(=O)NCc3ccco3)n2)cc1 |  | > 99 µM | > 99 µM | < 0.19 µM | 
50 | CNC(=O)CCc1nc(-c2ccc(OC)cc2)no1 | > 99 µM (inactive) | > 99 µM | > 99 µM | > 99 µM | > 99 µM
51 | CCNC(=O)CCc1nc(-c2ccc(C(C)(C)C)cc2)no1 |  | > 99 µM | > 99 µM | > 99 µM and < 10 µM | < 0.19 µM
